The record followed here is ChEMBL document CHEMBL4842319, “Synthesis of alkynylated 1,2,4-oxadiazole/1,2,3-1H-triazole glycoconjugates: Discovering new compounds for use in chemotherapy against lung carcinoma and Mycobacterium tuberculosis” (Eur J Med Chem, 2021).

Structures are written as SMILES. Converted amounts (≈) assume the structure as drawn.

Series [1] concerns Mycobacterium tuberculosis. Briefly: Antimycobacterial activity against Mycobacterium tuberculosis H37Ra ATCC 25177 assessed as inhibition of bacterial growth incubated for 9 days by resazurin microtiter assay. Conditions: H37Ra ATCC 25177, 216 h, time 9 day. It counts as functional. Summed up:
(§1)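 REMA broth microdilution in 7H9-S medium, run in duplicate. Test compounds were serially two-fold diluted on the plate from 64 to 0.5 µg/mL. Inoculum taken from fresh Löwenstein-Jensen culture, adjusted to McFarland no. 1 and diluted 1:20. Plates were sealed and incubated at 37 °C in normal atmosphere for 9 days, then resazurin was added. Rifampicin and ethambutol served as standards. MIC reported in µg/mL.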

Series [2] relates to Mycobacterium tuberculosis. Put plainly: Antimycobacterial activity against Mycobacterium tuberculosis H37Rv ATCC 27294 assessed as inhibition of bacterial growth incubated for 9 days by resazurin microtiter assay. Format: functional. Conditions: H37Rv ATCC 27294, 216 h, time 9 day. Summed up:
as §1
(In general: Alamar Blue is a resazurin reagent that responds to reducing activity.)

A short description of series [3]: Cytotoxicity against mouse RAW264.7 cells assessed as reduction in cell viability incubated for 48 hrs by MTT assay. Format: cell-based. The method in brief:
(§2)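 RAW 264.7 macrophages and HepG2 cells were cultured in DMEM at 37 °C, 5% CO2. For the assay, 10⁵ cells/well were preincubated for 24 h, then exposed to compounds at […] for 48 h, in duplicate. MTT (5 mg/mL in PBS) was added for 2 h and absorbance read at 570 nm. Untreated wells served as the negative control. CC50 obtained by regression analysis.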

Series [4] is described as follows: Cytotoxicity against human HepG2 cells assessed as reduction in cell viability incubated for 48 hrs by MTT assay. It counts as cell-based. Summed up:
as §2
For orientation: Tetrazolium dyes change colour on reduction, which living cells bring about.

Series [5] in a line: Cytotoxicity against African green monkey Vero cells assessed as reduction in cell viability measured after 5 days by MTT assay. It counts as cell-based. Conditions: chlorocebus sabaeus, time 5 day. Summed up:
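Vero cells in DMEM with 10% inactivated FBS, plated at 1×10⁴ cells/well 24 h before treatment. Compounds were applied at 800, 400, 200, 100 and 50 µM, with at most 0.8% DMSO, for 5 days at 37 °C. MTT (1 mg/mL) was added for 4 h, formazan solubilised in DMSO and OD570 read. CC50 is the concentration giving a 50% reduction in absorbance.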

Series [6] is described as follows: Selectivity index, ratio of CC50 for mouse RAW264.7 cells to MIC for antimycobacterial activity against Mycobacterium tuberculosis H37Rv ATCC 27294. Conditions: read-out: Selectivity Index. Format: toxicity.
The nature of series [7]: Selectivity index, ratio of CC50 for human HepG2 cells to MIC for antimycobacterial activity against Mycobacterium tuberculosis H37Rv ATCC 27294. Format: toxicity. Conditions: read-out: Selectivity Index.
For series [8], the system named is NCI-H460. Briefly: Antiproliferative activity against human NCI-H460 cells assessed as inhibition of cell growth incubated for 72 hrs by MTT assay. It counts as functional, cell-based. Conditions: NCI-H460, 72 h. Summed up:
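NCIH-460 cells in RPMI 1640 with 10% FBS at 0.1×10⁶ cells/mL, treated for 72 h at 37 °C, 5% CO2. MTT read-out: 1% MTT for 3 h, formazan dissolved in DMSO, absorbance at 570 nm. IC50 derived from absorbances by nonlinear regression.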

For series [9], the system named is SK-MEL-103. Briefly: Cytotoxicity against human SK-MEL-103 cells assessed as inhibition of cell proliferation at 25 uM incubated for 72 hrs by MTT assay relative to control. Format: functional. More on the design: scale not given: the % may be the effect or the level left. Summed up: (§3)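 Tumor lines from NCI. PC-3, HCT-116 and NCIH-460 were grown in RPMI 1640; SKMEL-103 and AGP-01 in DMEM; all with 10% FBS at 37 °C, 5% CO2. Seeding was 0.3×10⁶ cells/mL for SKMEL-103 and AGP-01, 0.1×10⁶ for PC-3 and NCIH-460, and 0.7×10⁵ for HCT-116. Cells were exposed to compound at 25 µM for 72 h. Cells were centrifuged, 1% MTT added for 3 h, formazan dissolved in DMSO and read at 570 nm.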

A short description of series [10]: Cytotoxicity against human AGP01 cells assessed as inhibition of cell proliferation at 25 uM incubated for 72 hrs by MTT assay relative to control. It counts as functional. Also on record: scale not given: the % may be the effect or the level left. The method in brief: as §3
Series [11] deals with HCT-116. Briefly: Cytotoxicity against human HCT-116 cells assessed as inhibition of cell proliferation at 25 uM incubated for 72 hrs by MTT assay relative to control. Format: functional. Also on record: scale not given: the % may be the effect or the level left. Summed up: as §3
The subject of series [12] is PC-3. Briefly: Cytotoxicity against human PC-3 cells assessed as inhibition of cell proliferation at 25 uM incubated for 72 hrs by MTT assay relative to control. It counts as functional. Also on record: scale not given: the % may be the effect or the level left. The method in brief:
as §3

The subject of series [13] is NCI-H460. Briefly: Cytotoxicity against human NCI-H460 cells assessed as inhibition of cell proliferation at 25 uM incubated for 72 hrs by MTT assay relative to control. It counts as functional. More on the design: scale not given: the % may be the effect or the level left. The method in brief: as §3
For series [14], the system named is Mycobacterium tuberculosis. Put plainly: Antimycobacterial activity against Mycobacterium tuberculosis H37Rv ATCC 27294 assessed as inhibition of bacterial growth by agar dilution method. Format: functional. Background: In agar dilution, organisms are placed on agar that contains the substance at set levels.
For series [15], the system named is Mycobacterium tuberculosis. Put plainly: Antitubercular activity against Mycobacterium tuberculosis H37Rv. Format: functional.

What is called MIC is the lowest concentration that inhibits growth of the organism. The CC50 is the concentration at which the toxic effect on the cells reaches its halfway point. As to `CC(=O)OC[C@H]1O[C@H](OC[C@@H](Cn2cc(CN(c3nc(-c4ccc(C(F)(F)F)cc4)no3)C3CCCCC3)nn2)OC(C)=O)C=C[C@@H]1OC(C)=O`, the minimum inhibitory concentration (MIC) in [1] and in [2] was no less than 64 µg/mL each time. Besides, the values for the CC50 at 48 h in series [3] and in [4] were 64.1 µg/mL (≈ 89 µM) and 81.4 µg/mL (≈ 113 µM), respectively. In addition, the CC50 at 120 h in [5] came out at 706 µM. The selectivity ratio in series [6] is less than 1; in [7], 1.67.

As for `CC(=O)OC[C@H]1O[C@H](OC[C@@H](Cn2cc(CN(c3nc(-c4ccccc4)no3)C3CCCCC3)nn2)OC(C)=O)C=C[C@@H]1OC(C)=O`, the minimum inhibitory concentration (MIC) in series [1] and in [2] was 16 µg/mL (≈ 24.5 µM) each time. For the same compound, the 50% cytotoxic concentration (CC50) at 48 h in [3] was 28.6 µg/mL (≈ 43.8 µM); in [4] it was 19.9 µg/mL (≈ 30.5 µM). Also, the cytotoxic concentration (CC50) at 120 h in series [5] is 607 µM. Besides, the selectivity ratio is 1.78 in series [6] and 1.24 in [7].

A word on the IC50: it is the concentration at which inhibition is half-maximal. Regarding `COc1cccc2c1C(=O)c1c(O)c3c(c(O)c1C2=O)C[C@@](O)(C(=O)CO)C[C@@H]3O[C@H]1C[C@H](N)[C@H](O)[C@H](C)O1` [DOXORUBICIN], the half-inhibitory concentration (IC50) in [8] stood at 0.08 µg/mL (≈ 0.147 µM).

`C#CCN(c1nc(-c2ccc(F)cc2)no1)C1CCCCC1`: the Activity in series [9] stood at 47.3%; in [10], 50.4%; in series [11], 44.9%; in series [12], 25.4%; in series [13] it was 50.5%. Besides, the half-maximal inhibitory concentration (IC50) in [8] came to 1.16 µg/mL (≈ 3.88 µM). Further, the minimum inhibitory concentration (MIC) in series [1] and in series [2] was 64 µg/mL (≈ 214 µM) in each case. In addition, the figures for the CC50 at 48 h in [3] and in series [4] were 20.9 µg/mL (≈ 69.9 µM) and 41.1 µg/mL (≈ 137 µM), respectively. Moreover, the selectivity ratio was determined as 0.32 in series [6] and 0.64 in [7].

As to `CC(=O)OC[C@H]1O[C@H](OC[C@@H](Cn2cc(CN(c3nc(-c4ccc(C)cc4)no3)C3CCCCC3)nn2)OC(C)=O)C=C[C@@H]1OC(C)=O`, the minimal inhibitory concentration (MIC) in [1] came out at 8 µg/mL (≈ 12 µM); in series [2] it was 16 µg/mL (≈ 24 µM). Moreover, the CC50 at 48 h came out at 45.3 µg/mL (≈ 68 µM) in [3] and 36.8 µg/mL (≈ 55.2 µM) in series [4]. Also, the CC50 at 120 h in [5] is 498 µM. The selectivity ratio in series [6] is 2.83; in series [7], 2.3.

As to `C#CCN(c1nc(-c2ccc(OC)cc2)no1)C1CCCCC1`, the Activity was 37.3% in series [9]; 57.3% in series [10]; 40.7% in series [11]; 23.7% in [12]; 69.1% in series [13]. Besides, in series [8], the IC50 amounted to 1 µg/mL (≈ 3.21 µM). Besides, the minimum inhibitory concentration (MIC) was no less than 64 µg/mL in [1] and 64 µg/mL (≈ 206 µM) in [2]. Moreover, the values for the cytotoxic concentration (CC50) at 48 h in series [3] and in series [4] were 28 µg/mL (≈ 89.8 µM) and 72.5 µg/mL (≈ 233 µM), respectively. Further, the results for the selectivity ratio in [6] and in series [7] were 0.46 and 1.13, respectively.

As to `C#CCOc1ccc(-c2noc(NC3CCCCC3)n2)cc1`, the Activity in series [9] is reported as 62.8%; in series [10] it was 2.6%; in series [11], 43.3%; in [12], 64.2%; in [13], 75.7%. For the same compound, the concentration for half-maximal inhibition (IC50) in series [8] is 5.3 µg/mL (≈ 17.8 µM). Besides, the minimal inhibitory concentration (MIC) in series [1] and in series [2] was 32 µg/mL (≈ 108 µM) each time. For the same compound, the CC50 at 48 h in [3] came out at 38.3 µg/mL (≈ 129 µM); in series [4] it was 119 µg/mL (≈ 399 µM). Moreover, the selectivity ratio in series [6] came out at 1.29; in series [7] it was 3.7.

In the case of `CCCCCc1ccc(-c2cn(CC(O)COc3cccc4c3OCC3(CCCCC3)C4=O)nn2)cc1` (stereo not drawn), the minimum inhibitory concentration (MIC) in [14] was determined as 0.78 µg/mL (≈ 1.55 µM).

Turning to `COc1ccc(-c2noc(N(Cc3cn(C[C@H](CO[C@@H]4C=C[C@H](OC(C)=O)[C@@H](COC(C)=O)O4)OC(C)=O)nn3)C3CCCCC3)n2)cc1`, the Activity in series [9] is listed as 29.8%; in series [10] it was 59.2%; in [11], 24.2%; in [12], 21.6%; in [13] it was 24.2%. In addition, the MIC in [1] stood at 16 µg/mL (≈ 23.4 µM); in [2], 32 µg/mL (≈ 46.9 µM). The CC50 at 48 h in series [3] was 86.3 µg/mL (≈ 126 µM); in series [4] it was 141 µg/mL (≈ 207 µM). In addition, the CC50 at 120 h in series [5] is 575 µM. Further, the values for the selectivity ratio in series [6] and in series [7] were 2.7 and 4.41, respectively.

`C#CCN(c1nc(-c2cccc(C)c2)no1)C1CCCCC1`: the Activity in series [9] worked out at 87.7%; in [10], 94.5%; in [11], 86.5%; in series [12], 29.4%; in series [13], 40.2%. The MIC in series [1] was no less than 64 µg/mL; in [2], 32 µg/mL (≈ 108 µM). Also, the CC50 at 48 h was 25.9 µg/mL (≈ 87.6 µM) in series [3] and 44.4 µg/mL (≈ 150 µM) in series [4]. Further, the selectivity ratio in series [6] was determined as 0.8; in series [7], 1.38.

Compound `CC(C)c1ccc(-c2nc(CN3CCN(c4ccnc5c(-c6cccnc6)cccc45)CC3)no2)cc1` had an MIC in [15] of 0.25 µg/mL (≈ 0.51 µM).
